Laboratory results reported in paper PMC7877830 (Clinical and Translational Science, 2020).
Where “and” joins values, the source holds several entries; their conditions need not be identical. Equal values may be shown once. Read-outs that look alike come from different tables or passages of the source.

Tests used:
OATP1B1/1B3 [1] = details: n = 56; across different ethnicities; cited from earlier work
OATP1B1/1B3 [2] = format: in vivo, human; details: for AUC0–16 of endogenous biomarker / AUC0–48 of endogenous biomarker / Cmax of endogenous biomarker: geometric mean (mean, %CV); for AUC0–16 ratio relative to baseline / AUC0–48 ratio relative to baseline / Cmax ratio relative to baseline: point estimate (90% CI)
Method in brief: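 Healthy volunteers in a crossover each got a single fasting 300/120 mg dose of formulation A, B or C. Plasma (K2EDTA, stored −20 °C) drawn predose and up to 48 h. Cmax, AUC0–16 and AUC0–48 derived noncompartmentally by linear trapezoid. Predose level served as baseline; baseline AUC = baseline concentration × interval. Ratios to baseline given with 90% CI; mixed model compared A or B with C.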

OATP1B1 [3] = details: read-out: Km for OATP1B1; cited from earlier work
OATP1B3 [4] = details: read-out: Km for OATP1B3; cited from earlier work
OATP1B3 [5] = details: as per the FDA guidance; unbound concentration in hepatic portal vein; cited from earlier work
[6] = format: in vivo, human; details: for AUC(0-t) / Cmax: human, plasma, oral; for Cmax: geometric mean (mean, %CV), healthy subjects
Method in brief: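 Phase I single-dose complete crossover in healthy subjects, randomised to two test formulations and a reference formulation. Dosed 300/120 mg fasting in the morning, with at least 5 days washout; subjects confined ~4 days on standardized meals. Plasma (K2EDTA, stored −20 °C) sampled predose to 48 h and extracted liquid-liquid with deuterated internal standards. Calibration ~0.200–100 ng/mL; high range ~85.0–10,000 (GLE) or ~85.0–1,050 ng/mL (PIB). Noncompartmental, linear-trapezoidal analysis; BLQ set to zero.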

OATP1B1 [7] = details: as per the FDA guidance; unbound concentration in hepatic portal vein; cited from earlier work
OATP1B1 [8] = details: read-out: OATP1B1 IC50, cited from earlier work
[9] = cited from earlier work
[10] = cited from earlier work; remark: listed apart in the source
OATP1B3 [11] = details: read-out: OATP1B3 IC50; in vitro; cited from earlier work
[12] = cited from earlier work; remark: listed apart in the source
[13] = after GLE/PIB 300/120 mg Formulation A
[14] = after GLE/PIB 300/120 mg Formulation B
[15] = after GLE/PIB 300/120 mg Formulation C
[16] = AUC0–16, geometric mean (mean, %CV), GLE/PIB 300/120 mg Formulation A
[17] = AUC0–16, geometric mean (mean, %CV), GLE/PIB 300/120 mg Formulation B
[18] = AUC0–16, geometric mean (mean, %CV), GLE/PIB 300/120 mg Formulation C
[19] = AUC0–48, geometric mean (mean, %CV), GLE/PIB 300/120 mg Formulation A
[20] = AUC0–48, geometric mean (mean, %CV), GLE/PIB 300/120 mg Formulation B
[21] = AUC0–48, geometric mean (mean, %CV), GLE/PIB 300/120 mg Formulation C
[22] = single dose GLE/PIB 300/120 mg Formulation A, fasting
[23] = single dose GLE/PIB 300/120 mg Formulation B, fasting
[24] = single dose GLE/PIB 300/120 mg Formulation C (reference), fasting

AUC0–16 of endogenous biomarker (OATP1B1/1B3 [2]; [13]) | AUC0–48 of endogenous biomarker (OATP1B1/1B3 [2]; [13]) | Cmax of endogenous biomarker (OATP1B1/1B3 [2]; [13]) | AUC0–16 of endogenous biomarker (OATP1B1/1B3 [2]; [14]) | AUC0–48 of endogenous biomarker (OATP1B1/1B3 [2]; [14]) | Cmax of endogenous biomarker (OATP1B1/1B3 [2]; [14]) | AUC0–16 of endogenous biomarker (OATP1B1/1B3 [2]; [15]) | AUC0–48 of endogenous biomarker (OATP1B1/1B3 [2]; [15]) | Cmax of endogenous biomarker (OATP1B1/1B3 [2]; [15]) | AUC0–16 ratio relative to baseline (OATP1B1/1B3 [2]; [13]) | AUC0–48 ratio relative to baseline (OATP1B1/1B3 [2]; [13]) | Cmax ratio relative to baseline (OATP1B1/1B3 [2]; [13]) | AUC0–16 ratio relative to baseline (OATP1B1/1B3 [2]; [14]) | AUC0–48 ratio relative to baseline (OATP1B1/1B3 [2]; [14]) | Cmax ratio relative to baseline (OATP1B1/1B3 [2]; [14]) | AUC0–16 ratio relative to baseline (OATP1B1/1B3 [2]; [15]) | AUC0–48 ratio relative to baseline (OATP1B1/1B3 [2]; [15]) | Cmax ratio relative to baseline (OATP1B1/1B3 [2]; [15]) | AUC(0-t) [6, 16] [ng·h/mL] | AUC(0-t) [6, 17] [ng·h/mL] | SMILES | also measured
8.98 (9.10, 16) ng·h/mL | 25.4 (25.6, 12) ng·h/mL | 0.726 (0.740, 21) ng/mL | 11.7 (11.9, 23) ng·h/mL | 28.2 (28.5, 18) ng·h/mL | 1.19 (1.24, 26) ng/mL | 13.2 (13.3, 16) ng·h/mL | 30.3 (30.6, 13) ng·h/mL | 1.44 (1.48, 23) ng/mL | 0.97 (0.89 to 1.06) | 0.91 (0.85 to 0.97) | 1.25 (1.12 to 1.41) | 1.25 (1.18 to 1.32) | 1.01 (0.96 to 1.06) | 2.05 (1.81 to 2.32) | 1.39 (1.29 to 1.51) | 1.07 (1.02 to 1.13) | 2.44 (2.11 to 2.82) |  |  | CC1=C(CCC(=O)O)c2cc3nc(cc4[nH]c(cc5[nH]c(cc1n2)c(CCC(=O)O)c5C)c(CCC(=O)O)c4C)C(CCC(=O)O)=C3C [CP‐I, coproporphyrin (CP)‐I] | baseline plasma concentration, previously reported range (OATP1B1/1B3 [1]): 0.5 to 1.5 nM; baseline plasma concentration (OATP1B1/1B3 [2]; mean and SD, predose, all study periods): 0.59 ± 0.09 ng/mL and 0.90 ± 0.14 nM; Km (OATP1B1 [3]): 0.13 µM; Km (OATP1B3 [4]): 3.95 µM
1.20 (1.22, 19) ng·h/mL | 3.32 (3.44, 23) ng·h/mL | 0.104 (0.105, 16) ng/mL | 1.07 (1.24, 73) ng·h/mL | 2.77 (3.44, 41) ng·h/mL | 0.113 (0.116, 25) ng/mL | 1.23 (1.30, 36) ng·h/mL | 2.87 (3.23, 41) ng·h/mL | 0.115 (0.119, 26) ng/mL | 0.94 (0.84 to 1.06) | 0.86 (0.82 to 0.95) | 1.31 (1.18 to 1.46) | 0.96 (0.85 to 1.08) | 0.90 (0.80 to 1.01) | 1.34 (1.18 to 1.53) | 1.01 (0.86 to 1.20) | 0.79 (0.60 to 1.03) | 1.49 (1.24 to 1.78) |  |  | CC1=C(CCC(=O)O)c2cc3nc(cc4[nH]c(cc5[nH]c(cc1n2)c(C)c5CCC(=O)O)c(CCC(=O)O)c4C)C(CCC(=O)O)=C3C [CP‐III] | 
 |  |  |  |  |  |  |  |  |  |  |  |  |  |  |  |  |  | 344 | 1330 | CC(C)(C)[C@@H]1NC(=O)O[C@@H]2CCC[C@H]2OC/C=C/C(F)(F)c2nc3ccccc3nc2O[C@@H]2C[C@@H](C(=O)N[C@]3(C(=O)NS(=O)(=O)C4(C)CC4)C[C@H]3C(F)F)N(C2)C1=O [GLE, glecaprevir] | OATP1B3 R value (OATP1B3 [5]): 2.2; share of exposure observed in the first 16 hours postdose ([6]; across formulations): 94–97%; exposures (Cmax, AUC0–16, AUC0–48) lower relative to reference formulation C ([6]; formulation A, fasting): ~ 80%; exposures (Cmax, AUC0–16, AUC0–48) lower relative to reference formulation C ([6]; formulation B, fasting): ~26%; AUC(0-t) [6, 18]: 1800 ng·h/mL; AUC(0-t) [6, 19]: 367 ng·h/mL; AUC(0-t) [6, 20]: 1370 ng·h/mL; AUC(0-t) [6, 21]: 1850 ng·h/mL; Cmax [6, 22]: 88.5 ng/mL; Cmax [6, 23]: 330 ng/mL; Cmax [6, 24]: 444 ng/mL; OATP1B1 R value (OATP1B1 [7]): 5.5; IC50 (OATP1B1 [8]; in vitro): 0.017 µM; fu,p (fraction of unbound inhibitor in plasma) [9]: 0.025; half-life [10]: about 6 hours; IC50 (OATP1B3 [11]): 0.064 µM
 |  |  |  |  |  |  |  |  |  |  |  |  |  |  |  |  |  | 546 | 514 | COC(=O)N[C@H](C(=O)N1CCC[C@H]1c1nc2cc([C@H]3CC[C@H](c4cc5nc([C@@H]6CCCN6C(=O)[C@@H](NC(=O)OC)[C@@H](C)OC)[nH]c5cc4F)N3c3cc(F)c(N4CCC(c5ccc(F)cc5)CC4)c(F)c3)c(F)cc2[nH]1)[C@@H](C)OC [PIB, pibrentasvir] | RB (blood-to-plasma concentration ratio) [12]: 0.62; exposures lower relative to reference formulation C ([6]; formulations A and B, fasting): 28–49%; AUC(0-t) [6, 18]: 977 ng·h/mL; AUC(0-t) [6, 19]: 658 ng·h/mL; AUC(0-t) [6, 20]: 622 ng·h/mL; AUC(0-t) [6, 21]: 1170 ng·h/mL; Cmax [6, 22]: 86.8 ng/mL; Cmax [6, 23]: 83.7 ng/mL; Cmax [6, 24]: 163 ng/mL; OATP1B1 R value (OATP1B1 [7]): 1.4; IC50 (OATP1B1 [8]; in the presence of 4% bovine serum albumin): 1.3 µM; half-life [10]: ~13 h
